From ChEMBL document CHEMBL1147553, “Betulinic acid and its derivatives as anti-angiogenic agents” (Bioorg Med Chem Lett, 2004)
In brackets after ≈: the same amount, converted by molar mass.

Assays:
[1] = Endothelial cell specificity of compound was determined as cytotoxicity on human tumor cell line DU145 to that of endothelial cell; assay type: functional
Procedure, shortened: (§1)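 Cells (10⁴) exposed in triplicate wells to 0.5–10 µg/mL compound from DMSO stock (final DMSO <0.1%). Cells grown in DMEM with L-glutamine, 25 mM HEPES, 10% FBS and antibiotics at 37 °C, 5% CO2. MTT read-out after 120 h. IC50 is the mean of three experiments. Specificity ratio is IC50 in tumor cell divided by IC50 in ECV304.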

[2] = Endothelial cell specificity of compound was determined as cytotoxicity on human tumor cell line L132 to that of endothelial cell; assay type: functional; procedure, shortened: as §1
[3] = Endothelial cell specificity of compound was determined as cytotoxicity on human tumor cell line A549 to that of endothelial cell; assay type: functional; procedure, shortened: as §1
ECV-304 = assay: Half-maximal cytotoxic concentration of compound against endothelial cell line ECV304; assay type: functional, cell-based; details: Homo sapiens; procedure, shortened: as §1
[4] = Endothelial cell specificity of compound was determined as cytotoxicity on human tumor cell line PA-1 to that of endothelial cell; assay type: functional; procedure, shortened: as §1

CC(C)[C@@H]1CC[C@]2(C(=O)O)CC[C@]3(C)C(CCC4[C@@]5(C)CC/C(=N\NC(=O)c6ccccc6)C(C)(C)C5CC[C@]43C)C12 (stereo not given in full)
ECS ratio [1]: 7.7 | ECS ratio [2]: 1 | ECS ratio [3]: 27.7 | IC50 (ECV-304): 0.39 µg/mL (≈ 0.678 µM) | ECS ratio [4]: 4.3

CC(C)[C@@H]1CC[C@]2(C(=O)O)CC[C@]3(C)C(CCC4[C@@]5(C)CC(Br)[C@H](O)C(C)(C)C5CC[C@]43C)C12 (stereo not given in full)
ECS ratio [1]: 7 | ECS ratio [2]: 3.1 | ECS ratio [3]: 11.5 | IC50 (ECV-304): 0.27 µg/mL (≈ 0.502 µM) | ECS ratio [4]: 7.4

CC(C)[C@@H]1CC[C@]2(C(=O)O)CC[C@]3(C)C(CCC4[C@@]5(C)CC/C(=N\Nc6c(Cl)cc(Cl)cc6Cl)C(C)(C)C5CC[C@]43C)C12 (stereo not given in full)
ECS ratio [1]: 6.6 | ECS ratio [2]: 11.4 | ECS ratio [3]: 19 | IC50 (ECV-304): 0.21 µg/mL (≈ 0.323 µM) | ECS ratio [4]: 5.2

CC(C)[C@@H]1CC[C@]2(C(=O)O)CC[C@]3(C)C(CCC4[C@@]5(C)CC/C(=N\Nc6ccc(F)cc6)C(C)(C)C5CC[C@]43C)C12 (stereo not given in full)
ECS ratio [1]: 3.7 | ECS ratio [2]: 11.1 | ECS ratio [3]: 20 | IC50 (ECV-304): 0.35 µg/mL (≈ 0.62 µM) | ECS ratio [4]: 1.4

C=C(C)[C@@H]1CC[C@]2(C(=O)O)CC[C@]3(C)[C@H](CC[C@@H]4[C@@]5(C)CCC(=O)C(C)(C)[C@@H]5CC[C@]43C)[C@@H]12 [BETUNOLIC ACID]
ECS ratio [1]: 14.2 | ECS ratio [2]: 3.2 | ECS ratio [3]: 9.8 | IC50 (ECV-304): 0.28 µg/mL (≈ 0.616 µM) | ECS ratio [4]: 9.2

C=C(C)[C@@H]1CC[C@]2(C(=O)O)CC[C@]3(C)[C@H](CC[C@@H]4[C@@]5(C)CC[C@H](O)C(C)(C)[C@@H]5CC[C@]43C)[C@@H]12 [BETULINIC ACID]
ECS ratio [1]: 2.2 | ECS ratio [2]: 1 | ECS ratio [3]: 1.1 | IC50 (ECV-304): 1.26 µg/mL (≈ 2.76 µM) | ECS ratio [4]: 3.2
